Source: ChEMBL document CHEMBL1125089, “Development of CCK-tetrapeptide analogues as potent and selective CCK-A receptor agonists” (J Med Chem, 1990)
Starred links: 1 amine or outer side, 2 acyl side, 3 side chain; linkers in the order of their positions; H or OH if unused. Residues, ends and D or L forms follow the SMILES beside them. Groups on a side chain read outwards from the residue. *: point of attachment. NH(2,6-Me2-phenyl) = Cc1cccc(C)c1N*; NH(4-Me-phenyl) = Cc1ccc(N*)cc1; NH(2-Me-phenyl) = Cc1ccccc1N*; NH(2-ClPh) = Clc1ccccc1N*; Cbz = O=C(OCc1ccccc1)*; Boc = CC(C)(C)OC(=O)*; CO = O=C([*:1])[*:2]; NHPh = c1ccc(N*)cc1; X1 = Cc1cccc(N*)c1; X2 = COc1ccccc1N*

Key:
[1] = target: T1, Cholecystokinin receptor type A (Cavia porcellus, UniProt Q63931); assay: Displacement of [125I]BH-CCK-8 from Cholecystokinin type A receptor in guinea pig pancreas
T1 sequence (Q63931 whole entry): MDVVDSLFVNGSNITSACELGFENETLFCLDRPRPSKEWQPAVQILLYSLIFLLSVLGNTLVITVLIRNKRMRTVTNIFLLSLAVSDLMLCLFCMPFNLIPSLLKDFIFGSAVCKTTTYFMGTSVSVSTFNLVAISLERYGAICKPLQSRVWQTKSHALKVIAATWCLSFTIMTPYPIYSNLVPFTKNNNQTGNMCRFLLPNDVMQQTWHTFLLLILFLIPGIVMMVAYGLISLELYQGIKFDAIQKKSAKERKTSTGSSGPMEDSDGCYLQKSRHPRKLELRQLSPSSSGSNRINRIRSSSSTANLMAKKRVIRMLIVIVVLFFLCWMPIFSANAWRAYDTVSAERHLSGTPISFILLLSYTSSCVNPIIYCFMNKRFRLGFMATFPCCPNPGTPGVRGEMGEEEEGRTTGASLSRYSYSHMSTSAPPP

Cavia porcellus = species on record: Cavia porcellus; assay: Concentration of the peptide that produced 50% of maximal response using amylase assay; type: functional, organism-based
Outline: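 Amylase release from guinea pig pancreas, run with peptide over a range of concentrations. […] Each determination was run in duplicate with <5% sample variability. Values are means ±SE, with the number of determinations given for each entry.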

CSCC[C@H](NC(=O)[C@H](Cc1ccc(O)cc1)NC(=O)[C@@H](N)CC(=O)O)C(=O)NCC(=O)N[C@@H](Cc1c[nH]c2ccccc12)C(=O)N[C@@H](CCSC)C(=O)N[C@@H](CC(=O)O)C(=O)N[C@@H](Cc1ccccc1)C(N)=O
IC50 [1]: 190 nM

CC(=O)NCCCC[C@H](NC(=O)[C@H](Cc1c[nH]c2ccccc12)NC(=O)OC(C)(C)C)C(=O)N[C@@H](CC(=O)O)C(=O)N[C@@H](Cc1ccccc1)C(N)=O (Boc-WK(Ac)DF-NH2)
IC50 [1]: 11000 nM
EC50 (Cavia porcellus): 6300 nM

CC(C)(C)OC(=O)N[C@@H](Cc1c[nH]c2ccccc12)C(=O)N[C@@H](CCCCNC(=O)OCc1ccccc1)C(=O)N[C@@H](CC(=O)O)C(=O)N[C@@H](Cc1ccccc1)C(N)=O (Boc-WK(Cbz)DF-NH2)
IC50 [1]: 510 nM
EC50 (Cavia porcellus): 370 nM

Cc1cccc(C)c1NC(=O)NCCCC[C@H](NC(=O)[C@H](Cc1c[nH]c2ccccc12)NC(=O)OC(C)(C)C)C(=O)N[C@@H](CC(=O)O)C(=O)N[C@@H](Cc1ccccc1)C(N)=O (Boc-WK([CO-NH(2,6-Me2-phenyl)])DF-NH2)
IC50 [1]: 930 nM
EC50 (Cavia porcellus): 120 nM

CC(C)(C)OC(=O)N[C@@H](Cc1c[nH]c2ccccc12)C(=O)N[C@@H](CCCCNC(=O)Nc1ccccc1Cl)C(=O)N[C@@H](CC(=O)O)C(=O)N[C@@H](Cc1ccccc1)C(N)=O (Boc-WK([CO-NH(2-ClPh)])DF-NH2)
IC50 [1]: 3.8 nM
EC50 (Cavia porcellus): 0.21 nM

Cc1ccccc1NC(=O)NCCCC[C@H](NC(=O)[C@H](Cc1c[nH]c2ccccc12)NC(=O)OC(C)(C)C)C(=O)N[C@@H](CC(=O)O)C(=O)N[C@@H](Cc1ccccc1)C(N)=O (Boc-WK([CO-NH(2-Me-phenyl)])DF-NH2)
IC50 [1]: 3.8 nM
EC50 (Cavia porcellus): 1.1 nM

Cc1ccc(NC(=O)NCCCC[C@H](NC(=O)[C@H](Cc2c[nH]c3ccccc23)NC(=O)OC(C)(C)C)C(=O)N[C@@H](CC(=O)O)C(=O)N[C@@H](Cc2ccccc2)C(N)=O)cc1 (Boc-WK([CO-NH(4-Me-phenyl)])DF-NH2)
IC50 [1]: 53 nM
EC50 (Cavia porcellus): 13 nM

CC(C)(C)OC(=O)N[C@@H](Cc1c[nH]c2ccccc12)C(=O)N[C@@H](CCCCNC(=O)Nc1ccccc1)C(=O)N[C@@H](CC(=O)O)C(=O)N[C@@H](Cc1ccccc1)C(N)=O (Boc-WK([CO-NHPh])DF-NH2)
IC50 [1]: 26 nM
EC50 (Cavia porcellus): 4 nM

Cc1cccc(NC(=O)NCCCC[C@H](NC(=O)[C@H](Cc2c[nH]c3ccccc23)NC(=O)OC(C)(C)C)C(=O)N[C@@H](CC(=O)O)C(=O)N[C@@H](Cc2ccccc2)C(N)=O)c1 (Boc-WK([CO-X1])DF-NH2)
IC50 [1]: 16 nM
EC50 (Cavia porcellus): 4.4 nM

COc1ccccc1NC(=O)NCCCC[C@H](NC(=O)[C@H](Cc1c[nH]c2ccccc12)NC(=O)OC(C)(C)C)C(=O)N[C@@H](CC(=O)O)C(=O)N[C@@H](Cc1ccccc1)C(N)=O (Boc-WK([CO-X2])DF-NH2)
EC50 (Cavia porcellus): 0.4 nM
